# C2C12 statin: protects C2C12 myotubes from simvastatin toxicity; ATP luminescence, 48 h; scaled: DMSO 0, geranylgeraniol control 100; hit rate 0.78% among 330,000; rescue of ATP level, % at 7.49 µM;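 active = mean ATP rescue above about 67%, or every replicate alone reaching that limit, limit read from the data, passing the limit was not always enough; inconclusive = no clear call, values can overlap the other calls; inactive = mean under the limit and some replicate under it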;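 note: myotubes were challenged with 10 µM simvastatin during compound exposure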
# PglD inh: PglD (C. jejuni) enzyme inhibition; hit rate 0.098% among 360,000; purified PglD enzyme, DTNB colorimetric CoA detection; inhibition, % at 12.5 µM; in the data active = inhibition above about 16%, passing the limit was not always enough; inconclusive = no clear call, values can overlap the other calls
# XiGFP reactiv: reactivates the inactive X chromosome in mouse fibroblasts; hit rate 0.055% among 360,000; AID 743238; XiGFP mouse fibroblasts, % GFP-positive cells imaging, 3 d; cells co-treated with 5-aza-dC sensitizer; scaled so ellipticine positive control = 100%; activation, % at 7.58 µM;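 active = mean normalized replicate activation at least 10% and every replicate at or above 10%; inconclusive = only one of the two criteria met; inactive = mean below 10% and not all replicates reach 10%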;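 note: 0% = median of on-plate neutral control wells and 100% = ellipticine 6 µM median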
#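 material = 68-5-11 XiGFP fibroblast line | medium = DMEM plus 5-aza-dC sensitizer | schedule = 3 days compound exposure | benchmarks = positive control ellipticine, 6 µM final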
# DENV2 CPE: DENV2-induced cell death inhibition; hit rate 1.7% among 350,000; CPE inhibition, % at 9.99 µM; DENV2-infected cells, cytopathic effect rescue, plate reader; in the data active = CPE inhibition above about 20%, passing the limit was not always enough; inconclusive = no clear call, values can overlap the other calls; tested in BHK-21 cells;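 note: 0% = median of neutral control wells and 100% = median of positive control wells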
# FGF22 binding: binders of recombinant human FGF22 by thermal shift | Q9HCT0 | SYPRO orange fluorescence; percent of sucrose octasulfate shift, DMSO zero | activity (Tm shift, normalised), % at 9.99 µM | hit rate 1.5% among 340,000;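 active = mean Tm shift, scaled 0 neutral to 100 positive control, at about 1.3% or above, every replicate too, limit read from the data; inconclusive = no clear call, values can overlap the other calls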
# Target sequence (Q9HCT0 whole entry, looked up): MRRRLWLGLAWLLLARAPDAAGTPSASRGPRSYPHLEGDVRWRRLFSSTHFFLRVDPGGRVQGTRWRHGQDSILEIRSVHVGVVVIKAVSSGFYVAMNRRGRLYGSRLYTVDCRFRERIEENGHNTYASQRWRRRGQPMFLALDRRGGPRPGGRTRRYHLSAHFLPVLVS
# E-selectin induc: induces E-selectin expression in human endothelial cells; P16581; HUVEC E-selectin immunofluorescence imaging; normalized: neutral wells 0, TNF-alpha wells 100; activation, % at 7.58 µM; hit rate 0.37% among 260,000;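 active = mean E-selectin-positive cell signal at least 10% of the positive control, reached in at least 60% of replicates, without over 20% cell loss; inconclusive = no rule given, readout overlaps actives, possibly toxicity-flagged; inactive = the rest, including those meeting only one limit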
#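 System: HUVEC, human umbilical vein endothelial cells; quantity: 3,000 cells/well; buffer or medium: EGM-2 medium, gelatin-coated wells; dosing: single-point compound dose; detection: immunofluorescence imaging; evaluation: % PE-positive cells; benchmarks: TNF-alpha, DMSO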
# Active calls of the source: *; ? = inconclusive; / = no result shown; ! = not confirmed by another sample. Sampled rows, rich in hits. Any-hit rate of the full collection: about 3.3%.
SMILES,C2C12 statin,PglD inh,XiGFP reactiv,DENV2 CPE,FGF22 binding,E-selectin induc
C[C@@H]1CN([C@H](C)CO)S(=O)(=O)c2ccc(C#CC3CC3)cc2O[C@H]1CN(C)C(=O)CC1CC1,10,-2,0,-7,0,0
CCS(=O)(=O)N1CCCCN2[C@H](C1)[C@@H](c1ccc(-c3ccc(C#N)cc3)cc1)[C@@H]2CO,-15,-3,0,41*,0,0
Cc1ccc(N(CN2CCCC2=O)C(=O)c2ccc(C)c(C)c2)cc1,113*,-2,/,/,/,/
CCNC(=O)C[C@@H]1CC[C@@H]2[C@@H](COc3ccc(NC(=O)c4ccccc4Cl)cc3C(=O)N2C)O1,-7,-1,/,-5,0,/
CO[C@@H]1CN(C)C(=O)c2cc(NC(C)=O)ccc2OC[C@H](C)N(C(=O)c2cnccn2)C[C@H]1C,-1,-3,0,-2,0,0
O=C(NC1CCCCC1)N[C@@H]1CC[C@@H](CCNS(=O)(=O)c2ccccc2)O[C@H]1CO,13,4,0,0,0,2
Cc1ccc(NC(=S)NC(=O)C2CCCC2)cc1C,/,2,0,-1,0,3
CN(C)CC#Cc1ccc([C@H]2[C@@H](CO)N3CCCCN(C(=O)C4CC4)C[C@H]23)cc1,/,1,/,/,/,/
COc1cccc(COC(=O)CSCC(=O)Nc2ccc(C)cc2)c1OC,0,-5,0,72*,0,/
Cc1noc(C)c1S(=O)(=O)N(C)C[C@H]1OCCCC[C@@H](C)Oc2ccc(NS(=O)(=O)c3ccc(Cl)cc3)cc2C(=O)N([C@@H](C)CO)C[C@H]1C,/,0,0,-14,0,-1
Cc1cc(C(=O)Nc2cccc3c2O[C@@H](CN(C)C(=O)Nc2c(C)noc2C)[C@H](C)CN([C@H](C)CO)C3=O)n(C)n1,38,-1,1,6,0,0
CCc1nnc(NC(=O)c2ccc(S(=O)(=O)N3CCCCC3)cc2)s1,3,-3,1,1,0,0
C[C@@H]1CN([C@H](C)CO)C(=O)c2cc(NC(=O)NC3CCCCC3)ccc2O[C@@H](C)CCCCO[C@H]1CN(C)Cc1ccc2c(c1)OCO2,/,4,0,63*,0,0
CO[C@@H]1CN(C)C(=O)c2ccc(NC(=O)C3CC3)cc2OC[C@H](C)N(Cc2ccccc2)C[C@H]1C,3,-2,0,-6,0,2
C[C@@H]1CN([C@@H](C)CO)C(=O)c2cc(NC(=O)CCCN(C)C)ccc2O[C@@H]1CN(C)Cc1ccccc1,15,-2,0,30*,0,0
COc1ccc(S(=O)(=O)N(C)C[C@H]2Oc3ccc(NC(=O)CCCN(C)C)cc3C(=O)N([C@@H](C)CO)C[C@@H]2C)cc1,2,-10,0,-8,0,52*
COc1ccc2c3c(n(C)c2c1)[C@H](CO)N(C(=O)C1CCOCC1)CC31CN(C(=O)C2CC2)C1,/,/,0,22*,0,0
CN(C)CCN1CCN(C2CN(Cc3cn(Cc4ccccc4C(F)(F)F)nn3)S(=O)(=O)C2)CC1 (stereo not given),1,1,0,-6,15*,0
COc1ccc(S(=O)(=O)Nc2ccc3c(c2)C(=O)N([C@H](C)CO)C[C@@H](C)[C@@H](CN(C)Cc2ccc(Cl)c(Cl)c2)O3)cc1,/,0,0,4,-1,29*
COC(=O)C1(CC2CC(c3ccccc3)=NO2)CCN(C(=O)OC(C)(C)C)CC1 (stereo not given),-2,-1,0,-1,-1,0
Cc1ccccc1P(=O)(c1ccccc1)c1ccccc1C,-4,-7,0,-3,44*,1
CCCNC(=O)c1ccc(CNc2c(N3CCC(C(=O)OCC)CC3)c(=O)c2=O)cc1,133*,5,/,/,/,/
C[C@@H]1CN([C@H](C)CO)S(=O)(=O)c2ccc(C#Cc3ccccc3)cc2O[C@@H]1CN(C)C(=O)CN(C)C,2,-4,0,40*!,0,1
CCC(=O)N1C[C@H](C)[C@@H](OC)CN(C)C(=O)c2ccc(NC(=O)Nc3cccc(F)c3)cc2OC[C@H]1C,4,0,0,-7,0,0
O=C(C[C@H]1CC[C@H]2[C@@H](COC[C@@H](O)CN2C(=O)Cc2ccccc2)O1)NC1CCCC1,-1,-1,0,?,1,0
SMILES,C2C12 statin,PglD inh,XiGFP reactiv,DENV2 CPE,FGF22 binding,E-selectin induc
CCNC(=O)Nc1ccc2c(c1)C(=O)N(C)[C@@H]1CC[C@@H](CC(=O)NCc3ccccc3F)O[C@H]1CO2,-26,4,0,14,/,0
COCC(=O)N1CC[C@H]2[C@H](CO)Nc3ccc(C#Cc4ccccc4)cc3[C@H]21,-2,-1,0,?,0,0
Cc1nc(C(F)(F)F)c(C(=O)N/N=C(\N)c2cccnc2)s1,0,/,0,1,43*,/
COc1ccc(NC(=O)N2CC[C@@H]3[C@H]2c2cc(Br)ccc2N(C)[C@@H]3CO)cc1,8,-8,0,-5,0,0
COc1ccc2c3c([nH]c2c1)[C@@H](CO)N(C(=O)CN1CCOCC1)CC31CN(C)C1,/,/,0,/,/,/
Cn1cc(CN2CCN(CCc3ccccc3)C(CCO)C2)cn1 (stereo not given),/,/,0,-6,44*,/
COc1cccc(/C=C2/NC(=O)NC2=O)c1OCC(=O)Nc1ccccc1,5,-1,0,8,43*,0
O=C(O)CC(C(=O)O)n1nc(-c2ccccc2)cc1-c1ccccc1 (stereo not given),-9,0,/,/,/,/
C[C@@H]1CN([C@H](C)CO)C(=O)c2cc(NC(=O)CCN3CCOCC3)ccc2O[C@@H]1CN(C)Cc1ccc(C(F)(F)F)cc1,23,-7,-1,8,0,178*
Nc1ccc(C(=O)Nc2ccc3nc(-c4ccncc4)[nH]c3c2)cc1,/,/,0,-3,44*,/

# Source: PubChem BioAssay (Broad Institute)
